According to ChEMBL document CHEMBL3616437, “Thiazole compounds with activity against Cryptococcus gattii and Cryptococcus neoformans in vitro” (Eur J Med Chem, 2015):
Converted amounts (≈) assume the structure as drawn.

Legend:
[1] = system: Cryptococcus gattii species complex; experiment: Antifungal activity against Cryptococcus gattii L28/02 after 48 to 72 hrs by broth microdilution method; format: functional, Cryptococcus bacillisporus
Outline: (§1)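 CLSI M27-A3 broth microdilution in RPMI with L-glutamine, buffered to pH 7.0 with 0.165 M MOPS. Colonies grown twice on SDA, 48 h at 35°C. Inoculum set to 70% transmittance at 530 nm, then diluted to 1-5 x10^3 cells/mL. Test agents dissolved in DMSO, serially diluted, tested at 0.1 to 62.5 µM. Plates held at 35°C for 48-72 h. MIC is the lowest concentration giving an optically clear well, read visually against drug-free growth controls.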

[2] = system: Cryptococcus bacillisporus; experiment: Antifungal activity against Cryptococcus gattii ATCC 32608 after 48 to 72 hrs by broth microdilution method; format: functional; outline: as §1
[3] = system: Cryptococcus gattii species complex; experiment: Antifungal activity against Cryptococcus gattii L27/01 after 48 to 72 hrs by broth microdilution method; format: functional, Cryptococcus bacillisporus; outline: as §1
Cryptococcus neoformans [4] = experiment: Antifungal activity against Cryptococcus neoformans 96806 after 48 to 72 hrs by broth microdilution method; format: functional
Outline: (§2)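 CLSI M27-A3 broth microdilution. Isolates subcultured twice on SDA, 48 h at 35°C. Saline suspension adjusted to 70% transmittance at 530 nm, then diluted to 1-5 x10^3 cells/mL in RPMI with L-glutamine, 0.165 M MOPS, pH 7.0. Compounds in DMSO, tested at […]. 35°C for 48-72 h. MIC read visually as the lowest concentration giving an optically clear well.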

[5] = system: Cryptococcus gattii species complex; experiment: Antifungal activity against Cryptococcus gattii L24/01 after 48 to 72 hrs by broth microdilution method; format: functional, Cryptococcus bacillisporus; outline: as §1
Cryptococcus neoformans [6] = experiment: Antifungal activity against Cryptococcus neoformans 27JF after 48 to 72 hrs by broth microdilution method; format: functional; outline: as §2
Cryptococcus neoformans [7] = experiment: Antifungal activity against Cryptococcus neoformans 28JF after 48 to 72 hrs by broth microdilution method; format: functional; outline: as §2
Cryptococcus neoformans [8] = experiment: Antifungal activity against Cryptococcus neoformans CN31 after 48 to 72 hrs by broth microdilution method; format: functional; outline: as §2
[9] = system: Cryptococcus gattii species complex; experiment: Antifungal activity against Cryptococcus gattii ICB181 after 48 to 72 hrs by broth microdilution method; format: functional, Cryptococcus bacillisporus; outline: as §1
Cryptococcus neoformans [10] = experiment: Antifungal activity against Cryptococcus neoformans ATCC 24067 after 48 to 72 hrs by broth microdilution method; format: functional; outline: as §2
[11] = Selectivity index, ratio of IC50 for C57BL/6 mouse peritoneal macrophages to MIC for Cryptococcus neoformans ATCC 24067
Outline: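 SI = IC50/MIC. Thioglycollate-elicited peritoneal macrophages from C57BL/6 mice are seeded at 1 x 10^5/well. They are exposed for 48 h at 37°C to eight concentrations from 100 to 0.0128 µM. Viability read by MTT versus 0.5% DMSO control, triplicate in two experiments.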

[12] = Selectivity index, ratio of IC50 for African green monkey Vero cells to MIC for Cryptococcus neoformans ATCC 24067; format: toxicity, cell-based
[13] = system: Cryptococcus gattii species complex; experiment: Ratio of compound MIC for Cryptococcus gattii ICB181 in presence of amphotericin B to compound MIC for Cryptococcus gattii ICB181 in absence of amphotericin B by checkerboard microtiter test; format: functional, Cryptococcus bacillisporus
Outline: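 Checkerboard microdilution: eight two-fold dilutions of test compound (0.11 to 15.6 µM) crossed with amphotericin B (0.025 to 3.9 µM, in DMSO) or fluconazole (0.48 to 62.5 µM, in water). Inoculum per CLSI M27-A3 in RPMI-MOPS pH 7.0, 1-5 x10^3 cells/mL. Growth 48 to 72 h. Effective MIC is the combination concentration giving complete inhibition. FICs derived from MICs in combination versus alone.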

[14] = Cytotoxicity against C57BL/6 mouse peritoneal macrophages assessed as cell viability measured after 48 hrs by MTT assay; format: cell-based; details: C57BL/6, Peritoneal macrophage cell
Outline: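 Thioglycollate-elicited peritoneal macrophages from male C57BL/6 mice, 6–8 weeks old, in RPMI with 10% FBS. Seeded 1 x 10^5 cells/well, pre-incubated 24 h at 37°C. Exposed 48 h at 37°C, 5% CO2, to eight nonserial dilutions from 100 to 0.0128 µM, with 0.5% DMSO control. MTT read-out, % inhibition versus DMSO control. IC50 reported as median with 95% CI. Triplicate, two independent experiments.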

Cryptococcus neoformans [15] = experiment: Antifungal activity against Cryptococcus neoformans LMM820 after 48 to 72 hrs by broth microdilution method; format: functional; outline: as §2
[16] = system: Cryptococcus gattii species complex; experiment: Antifungal activity against Cryptococcus gattii LMM818 after 48 to 72 hrs by broth microdilution method; format: functional, Cryptococcus bacillisporus; outline: as §1
Vero = experiment: Cytotoxicity against African green monkey Vero cells assessed as cell viability measured after 48 hrs by MTT assay; format: cell-based; details: Chlorocebus sabaeus
Outline: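 VERO cells in D-MEM with 5% FBS, used up to 20 passages. Seeded 1 x 10^4 cells/well, pre-incubated 24 h at 37°C. Exposed 48 h at 37°C, 5% CO2, to eight nonserial dilutions from 100 to 0.0128 µM, with 0.5% DMSO control. MTT reduction read-out, corrected for background and blank. IC50 reported as median with 95% CI. Triplicate, two independent experiments.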

[17] = system: Cryptococcus gattii species complex; experiment: Antifungal activity against Cryptococcus gattii 135L/03 after 48 to 72 hrs by broth microdilution method; format: functional, Cryptococcus bacillisporus; outline: as §1
[18] = system: Cryptococcus gattii species complex; experiment: Antifungal activity against Cryptococcus gattii 23/10993 after 48 to 72 hrs by broth microdilution method; format: functional, Cryptococcus bacillisporus; outline: as §1
Cryptococcus neoformans [19] = experiment: Antifungal activity against Cryptococcus neoformans F10 after 48 to 72 hrs by broth microdilution method; format: functional; outline: as §2
[20] = system: Cryptococcus gattii species complex; experiment: Antifungal activity against Cryptococcus gattii 196L/03 after 48 to 72 hrs by broth microdilution method; format: functional, Cryptococcus bacillisporus; outline: as §1
Cryptococcus neoformans [21] = experiment: Antifungal activity against Cryptococcus neoformans ATCC 62066 after 48 to 72 hrs by broth microdilution method; format: functional
Cryptococcus neoformans [22] = experiment: Antifungal activity against Cryptococcus neoformans 5396 after 48 to 72 hrs by broth microdilution method; format: functional; outline: as §2
Cryptococcus neoformans [23] = experiment: Antifungal activity against Cryptococcus neoformans VM-MCMMPI after 48 to 72 hrs by broth microdilution method; format: functional; outline: as §2
Cryptococcus neoformans [24] = experiment: Antifungal activity against Cryptococcus neoformans ATCC 28957 after 48 to 72 hrs by broth microdilution method; format: functional; outline: as §2
[25] = system: Cryptococcus gattii species complex; experiment: Antifungal activity against Cryptococcus gattii 547/OTTI-97-PI-10 after 48 to 72 hrs by broth microdilution method; format: functional, Cryptococcus bacillisporus; outline: as §1
[26] = system: Cryptococcus gattii species complex; experiment: Antifungal activity against Cryptococcus gattii 1913ER after 48 to 72 hrs by broth microdilution method; format: functional, Cryptococcus bacillisporus; outline: as §1
Cryptococcus neoformans [27] = experiment: Antifungal activity against Cryptococcus neoformans WP after 48 to 72 hrs by broth microdilution method; format: functional; outline: as §2

MIC [1]: 2.7 µM (≈ 0.695 µg/mL) | MIC [2]: 2.2 µM (≈ 0.566 µg/mL) | MIC [3]: 1.5 µM (≈ 0.386 µg/mL) | MIC (Cryptococcus neoformans [4]): 1.9 µM (≈ 0.489 µg/mL) | MIC [5]: 1.7 µM (≈ 0.438 µg/mL) | MIC (Cryptococcus neoformans [6]): 3.2 µM (≈ 0.824 µg/mL) | MIC (Cryptococcus neoformans [7]): 2.6 µM (≈ 0.669 µg/mL) | MIC (Cryptococcus neoformans [8]): 1.9 µM (≈ 0.489 µg/mL) | MIC [9]: 1 µM (≈ 0.257 µg/mL) | MIC (Cryptococcus neoformans [10]): 1.9 µM (≈ 0.489 µg/mL) | MIC (Cryptococcus neoformans [15]): 2.2 µM (≈ 0.566 µg/mL) | MIC [16]: 3.4 µM (≈ 0.875 µg/mL) | MIC [17]: 3.1 µM (≈ 0.798 µg/mL) | MIC [18]: 2.9 µM (≈ 0.746 µg/mL) | MIC (Cryptococcus neoformans [19]): 2.2 µM (≈ 0.566 µg/mL) | MIC [20]: 2.2 µM (≈ 0.566 µg/mL) | MIC (Cryptococcus neoformans [21]): 1.2 µM (≈ 0.309 µg/mL) | MIC (Cryptococcus neoformans [22]): 1.2 µM (≈ 0.309 µg/mL) | MIC (Cryptococcus neoformans [23]): 1.6 µM (≈ 0.412 µg/mL) | MIC (Cryptococcus neoformans [24]): 2.2 µM (≈ 0.566 µg/mL) | MIC [25]: 1.9 µM (≈ 0.489 µg/mL) | MIC [26]: 1 µM (≈ 0.257 µg/mL) | MIC (Cryptococcus neoformans [27]): 3.2 µM (≈ 0.824 µg/mL)
SMILES: c1ccc(-c2csc(NN=C3CCCC3)n2)cc1
MFC [1]: 3.9 µM (≈ 1 µg/mL) | MFC [2]: 3.9 µM (≈ 1 µg/mL) | MFC [3]: 1.9 µM (≈ 0.489 µg/mL) | MFC (Cryptococcus neoformans [4]): 7.8 µM (≈ 2.01 µg/mL) | MFC [5]: 7.8 µM (≈ 2.01 µg/mL) | MFC (Cryptococcus neoformans [6]): 7.8 µM (≈ 2.01 µg/mL) | MFC (Cryptococcus neoformans [7]): 1.9 µM (≈ 0.489 µg/mL) | MFC (Cryptococcus neoformans [8]): 1.9 µM (≈ 0.489 µg/mL) | MFC [9]: 1.9 µM (≈ 0.489 µg/mL) | Ratio [11]: 29 | selectivity ratio [12]: 29 | fractional inhibitory concentration index (FICI) [13]: 1.28 | IC50 [14]: > 100 µM | MFC (Cryptococcus neoformans [15]): 3.9 µM (≈ 1 µg/mL) | MFC [16]: 3.9 µM (≈ 1 µg/mL) | IC50 (Vero): > 100 µM | MFC [17]: 3.9 µM (≈ 1 µg/mL) | MFC [18]: 3.9 µM (≈ 1 µg/mL) | MFC (Cryptococcus neoformans [19]): 7.8 µM (≈ 2.01 µg/mL) | MFC [20]: 7.8 µM (≈ 2.01 µg/mL) | MFC (Cryptococcus neoformans [21]): 3.9 µM (≈ 1 µg/mL) | MFC (Cryptococcus neoformans [22]): 0.9 µM (≈ 0.232 µg/mL) | MFC (Cryptococcus neoformans [23]): 7.8 µM (≈ 2.01 µg/mL) | MFC (Cryptococcus neoformans [24]): 7.8 µM (≈ 2.01 µg/mL) | MFC [25]: 7.8 µM (≈ 2.01 µg/mL) | MFC [26]: 7.8 µM (≈ 2.01 µg/mL) | MFC (Cryptococcus neoformans [27]): 3.9 µM (≈ 1 µg/mL)
